Source: ChEMBL document CHEMBL1139904, “2-hydroxy-N-arylbenzenesulfonamides as ATP-citrate lyase inhibitors” (Bioorg Med Chem Lett, 2007)
Values belong to the compound of their own block, whether it stands above or below them.

Experiments:
ATP-citrate synthase = target: T1, ATP-citrate synthase (Homo sapiens, UniProt P53396); assay: Inhibition of human recombinant ATP-citrate lyase
T1 sequence (P53396 whole entry): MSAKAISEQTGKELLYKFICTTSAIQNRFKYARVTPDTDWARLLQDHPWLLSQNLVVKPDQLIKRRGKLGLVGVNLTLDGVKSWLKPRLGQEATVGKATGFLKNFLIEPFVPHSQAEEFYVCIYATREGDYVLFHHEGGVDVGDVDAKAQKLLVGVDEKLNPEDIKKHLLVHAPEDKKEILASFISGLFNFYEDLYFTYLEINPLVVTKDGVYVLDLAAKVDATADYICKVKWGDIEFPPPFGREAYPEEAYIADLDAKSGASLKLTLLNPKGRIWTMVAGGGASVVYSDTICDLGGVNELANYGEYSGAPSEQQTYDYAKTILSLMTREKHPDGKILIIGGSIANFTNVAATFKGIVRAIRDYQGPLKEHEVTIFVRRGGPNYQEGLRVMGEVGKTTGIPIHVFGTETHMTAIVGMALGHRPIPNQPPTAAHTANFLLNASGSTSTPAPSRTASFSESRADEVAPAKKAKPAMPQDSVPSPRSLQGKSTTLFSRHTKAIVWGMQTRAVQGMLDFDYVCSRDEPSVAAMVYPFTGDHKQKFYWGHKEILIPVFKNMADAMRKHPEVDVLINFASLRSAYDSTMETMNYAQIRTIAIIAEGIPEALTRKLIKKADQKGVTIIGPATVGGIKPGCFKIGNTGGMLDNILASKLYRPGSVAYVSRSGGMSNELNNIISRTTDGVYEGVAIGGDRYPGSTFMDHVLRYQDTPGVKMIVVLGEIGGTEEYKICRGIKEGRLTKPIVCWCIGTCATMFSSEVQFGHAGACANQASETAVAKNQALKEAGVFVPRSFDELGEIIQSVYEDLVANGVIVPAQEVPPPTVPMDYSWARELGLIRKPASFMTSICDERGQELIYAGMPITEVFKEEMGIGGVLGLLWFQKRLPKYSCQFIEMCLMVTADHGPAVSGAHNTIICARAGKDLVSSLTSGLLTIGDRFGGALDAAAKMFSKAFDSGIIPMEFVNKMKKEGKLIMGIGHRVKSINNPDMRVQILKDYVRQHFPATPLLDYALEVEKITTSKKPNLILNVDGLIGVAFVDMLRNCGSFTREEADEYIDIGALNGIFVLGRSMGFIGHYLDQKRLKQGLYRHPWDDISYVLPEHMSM
Outline: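 Recombinant human ACL enzyme assay; values are at least two separate measurements.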

HepG2 [1] = assay: Inhibition of total lipid synthesis HepG2 cells assessed as incorporation of [14C]total lipids after 6 hrs; assay type: functional, cell-based; details: Homo sapiens, HepG2, 6 h
Outline: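 HepG2 cells incubated 6 h after compound addition, with [14C]-alanine present for the final 4 h; label incorporation into total lipid measured.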

[2] = Oral bioavailability in mouse at 10 mg/kg; assay type: ADME, organism-based; details: in vivo
Outline: (§1)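 Mice dosed at 10 mg/kg both iv and po; vehicle 10% ethanol, 45% water, 45% PEG-400. Standard PK parameters derived: oral bioavailability, half-life, Cmax (po), Tmax (po), total body clearance.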

[3] = Half life in mouse at 10 mg/kg, iv and po; assay type: ADME, organism-based; design: dose 10 mg/kg, route oral; details: in vivo; outline: as §1
[4] = Cmax in mouse at 10 mg/kg, po; assay type: ADME, organism-based; design: dose 10 mg/kg, route oral; details: in vivo; outline: as §1
Mus musculus [5] = assay: Increase in food consumption in high-fat diet C57BL/6 mouse at 10 mg/kg; assay type: functional
Outline: (§2)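 Eight-week-old C57BL/6 mice (~30 g), five per group. High-fat diet (30% coconut oil, 45% sucrose) admixed with compound to give 10 or 100 mg/kg/day, versus high-fat and normal-chow controls, for 34 days. Food intake and body weight tracked; plasma lipids and fasting glucose assessed weekly. Lipid/glucose changes expressed as % reduction versus high-fat controls at day 29.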

Mus musculus [6] = assay: Increase in food consumption in normal fat diet C57BL/6 mouse at 10 mg/kg; assay type: functional
Mus musculus [7] = assay: Reduction of cholesterol level in high-fat diet C57BL/6 mouse at 10 mg/kg; assay type: functional; design: scale not given: the % may be the effect or the level left; outline: as §2
Mus musculus [8] = assay: Reduction of cholesterol level in high-fat diet C57BL/6 mouse at 100 mg/kg; assay type: functional; design: scale not given: the % may be the effect or the level left; outline: as §2
Mus musculus [9] = assay: Reduction of triglycerides in high-fat diet C57BL/6 mouse at 10 mg/kg; assay type: functional; design: scale not given: the % may be the effect or the level left; outline: as §2
Mus musculus [10] = assay: Reduction of triglycerides in high-fat diet C57BL/6 mouse at 100 mg/kg; assay type: functional; design: scale not given: the % may be the effect or the level left; outline: as §2
Mus musculus [11] = assay: Reduction of fasting plasma glucose level in C57BL/6 mouse at 10 mg/kg; assay type: functional; design: scale not given: the % may be the effect or the level left; outline: as §2
Mus musculus [12] = assay: Reduction of fasting plasma glucose level in C57BL/6 mouse at 100 mg/kg; assay type: functional; design: scale not given: the % may be the effect or the level left; outline: as §2
Mus musculus [13] = assay: Reduction of body weight gain in high-fat diet C57BL/6 mouse at 10 mg/kg after 29 days; assay type: functional; design: scale not given: the % may be the effect or the level left; outline: as §2
Mus musculus [14] = assay: Reduction of body weight gain in high-fat diet C57BL/6 mouse at 100 mg/kg after 29 days; assay type: functional; design: scale not given: the % may be the effect or the level left; outline: as §2
Acetyl-CoA carboxylase 2 = Acetyl-CoA carboxylase 2 (Homo sapiens, UniProt O00763); assay: Inhibition of human ACC2
Acetyl-CoA carboxylase 1 = Acetyl-CoA carboxylase 1 (Homo sapiens, UniProt Q13085); assay: Inhibition of human ACC1
[15] = Tmax in mouse at 10 mg/kg, po; details: in vivo
HepG2 [16] = assay: Cytotoxicity against HepG2 cells upto 50 uM by Alamar blue assay; details: Homo sapiens
Mus musculus [17] = assay: Reduction of fat in high-fat diet C57BL/6 mouse at 10 mg/kg after 34 days; design: scale not given: the % may be the effect or the level left
Mus musculus [18] = assay: Reduction of fat in high-fat diet C57BL/6 mouse at 100 mg/kg after 34 days; design: scale not given: the % may be the effect or the level left

Acetyl-CoA carboxylase 2, sequence (O00763 whole entry): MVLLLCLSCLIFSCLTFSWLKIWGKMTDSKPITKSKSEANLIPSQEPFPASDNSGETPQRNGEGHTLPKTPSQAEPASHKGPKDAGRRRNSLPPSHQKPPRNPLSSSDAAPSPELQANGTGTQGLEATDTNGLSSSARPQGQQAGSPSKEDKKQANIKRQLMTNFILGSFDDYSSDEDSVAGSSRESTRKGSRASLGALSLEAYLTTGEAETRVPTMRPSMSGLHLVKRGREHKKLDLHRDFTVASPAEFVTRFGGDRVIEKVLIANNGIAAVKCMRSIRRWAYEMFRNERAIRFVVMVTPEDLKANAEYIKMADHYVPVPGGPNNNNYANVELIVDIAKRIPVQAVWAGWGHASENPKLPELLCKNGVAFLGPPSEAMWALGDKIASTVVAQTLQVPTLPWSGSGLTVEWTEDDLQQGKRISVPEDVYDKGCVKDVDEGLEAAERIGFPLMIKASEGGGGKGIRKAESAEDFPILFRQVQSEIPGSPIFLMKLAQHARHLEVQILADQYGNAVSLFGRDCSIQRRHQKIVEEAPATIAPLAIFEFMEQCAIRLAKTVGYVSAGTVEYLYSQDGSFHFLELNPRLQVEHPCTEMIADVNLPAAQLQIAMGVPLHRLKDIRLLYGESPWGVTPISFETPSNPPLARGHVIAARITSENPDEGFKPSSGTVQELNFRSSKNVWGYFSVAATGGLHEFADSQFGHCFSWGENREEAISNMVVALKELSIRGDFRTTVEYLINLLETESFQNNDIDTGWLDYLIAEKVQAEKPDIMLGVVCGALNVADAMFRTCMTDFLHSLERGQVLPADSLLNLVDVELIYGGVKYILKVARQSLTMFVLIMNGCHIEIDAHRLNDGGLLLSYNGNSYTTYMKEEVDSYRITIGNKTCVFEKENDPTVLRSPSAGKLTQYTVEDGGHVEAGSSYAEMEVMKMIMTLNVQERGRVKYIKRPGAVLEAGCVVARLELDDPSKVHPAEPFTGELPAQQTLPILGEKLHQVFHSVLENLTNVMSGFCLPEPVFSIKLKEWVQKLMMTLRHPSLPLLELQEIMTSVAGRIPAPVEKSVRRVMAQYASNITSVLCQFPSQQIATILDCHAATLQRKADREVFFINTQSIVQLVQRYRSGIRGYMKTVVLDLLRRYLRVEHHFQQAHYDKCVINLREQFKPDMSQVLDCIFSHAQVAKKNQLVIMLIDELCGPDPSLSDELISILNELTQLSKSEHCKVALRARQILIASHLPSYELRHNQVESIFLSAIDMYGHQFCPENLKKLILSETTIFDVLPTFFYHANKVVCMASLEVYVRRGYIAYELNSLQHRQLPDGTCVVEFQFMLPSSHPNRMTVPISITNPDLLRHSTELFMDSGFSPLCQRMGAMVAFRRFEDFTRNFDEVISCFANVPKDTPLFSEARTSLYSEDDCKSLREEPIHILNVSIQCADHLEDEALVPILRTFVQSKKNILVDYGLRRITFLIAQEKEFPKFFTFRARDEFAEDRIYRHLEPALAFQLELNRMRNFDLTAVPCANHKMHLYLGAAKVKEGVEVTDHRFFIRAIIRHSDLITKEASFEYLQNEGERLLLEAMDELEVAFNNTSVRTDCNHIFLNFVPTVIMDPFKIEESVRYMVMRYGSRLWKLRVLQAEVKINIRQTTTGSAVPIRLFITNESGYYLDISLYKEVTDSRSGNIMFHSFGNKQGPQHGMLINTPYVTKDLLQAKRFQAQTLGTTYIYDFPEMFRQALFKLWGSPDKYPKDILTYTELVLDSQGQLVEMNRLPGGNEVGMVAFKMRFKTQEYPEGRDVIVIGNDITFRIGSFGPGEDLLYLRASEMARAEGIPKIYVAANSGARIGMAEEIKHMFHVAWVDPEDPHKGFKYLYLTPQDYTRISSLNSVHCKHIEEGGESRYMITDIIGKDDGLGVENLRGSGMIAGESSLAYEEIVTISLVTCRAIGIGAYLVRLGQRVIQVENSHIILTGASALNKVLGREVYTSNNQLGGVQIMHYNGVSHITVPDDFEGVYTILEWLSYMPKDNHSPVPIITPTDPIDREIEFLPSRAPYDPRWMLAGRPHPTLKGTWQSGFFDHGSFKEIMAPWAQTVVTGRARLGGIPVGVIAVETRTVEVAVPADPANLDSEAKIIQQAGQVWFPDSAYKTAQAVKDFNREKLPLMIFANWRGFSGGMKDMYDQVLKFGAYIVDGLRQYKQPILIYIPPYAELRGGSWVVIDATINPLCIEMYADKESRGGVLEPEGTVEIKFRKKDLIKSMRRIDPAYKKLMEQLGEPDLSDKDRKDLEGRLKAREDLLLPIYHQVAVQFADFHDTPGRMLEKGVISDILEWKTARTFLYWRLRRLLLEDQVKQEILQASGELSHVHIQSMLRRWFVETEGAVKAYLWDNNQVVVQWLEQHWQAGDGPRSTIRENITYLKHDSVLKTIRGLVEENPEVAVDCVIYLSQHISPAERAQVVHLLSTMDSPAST

SMILES: O=C(OC/C=C\c1ccccc1)c1ccccc1NS(=O)(=O)c1cc(Cl)cc(Cl)c1O
IC50 (ATP-citrate synthase): 340 nM

SMILES: CC1CCC(C(C)C)C(OC(=O)c2ccccc2NS(=O)(=O)c2cc(Cl)cc(Cl)c2O)C1 (stereo not drawn)
IC50 (ATP-citrate synthase): 370 nM

SMILES: O=S(=O)(Nc1c(-c2ccccc2)cc(-c2ccccc2)cc1-c1ccccc1)c1cc(Cl)cc(Cl)c1O
IC50 (ATP-citrate synthase): 190 nM

SMILES: O=C(O)C[C@@](O)(C[C@H](O)CCCCCCc1ccc(Cl)cc1Cl)C(=O)O
IC50 (ATP-citrate synthase): 2100 nM

SMILES: O=C(O)C[C@@](O)(C(=O)O)[C@H](O)C(=O)O
IC50 (ATP-citrate synthase): 150 nM

SMILES: COc1ccc(-c2ccccc2)cc1NS(=O)(=O)c1cc(Cl)cc(Cl)c1O
IC50 (ATP-citrate synthase): 130 nM | IC50 (HepG2 [1]): 8 µM | bioavailability [2]: 55% | half-life [3]: 126 min | Cmax [4]: 13 µM | Activity (Mus musculus [5]): 3.2 g/day | Activity (Mus musculus [6]): 4 g/day | Activity (Mus musculus [7]): -9% | Activity (Mus musculus [8]): -19% | Activity (Mus musculus [9]): -26% | Activity (Mus musculus [10]): -26% | Activity (Mus musculus [11]): -48% | Activity (Mus musculus [12]): -32% | Activity (Mus musculus [13]): 7.2% | Activity (Mus musculus [14]): 3% | IC50 (Acetyl-CoA carboxylase 2): 12 µM | IC50 (Acetyl-CoA carboxylase 1): 6 µM | Tmax [15]: 30 min | Activity (HepG2 [16]): Not toxic | Activity (Mus musculus [17]): 12.9% | Activity (Mus musculus [18]): 7.3%

The remaining lines, values ahead:

IC50 (ATP-citrate synthase): 2300 nM
SMILES: O=S(=O)(Nc1cc(Cl)cc(Cl)c1)c1cc(Cl)cc(Cl)c1O

IC50 (ATP-citrate synthase): 5600 nM
SMILES: CC(C)(C)c1ccc(C(C)(C)C)c(NS(=O)(=O)c2cc(Cl)cc(Cl)c2O)c1

IC50 (ATP-citrate synthase): 1100 nM
SMILES: CC(C)(C)c1cc(NS(=O)(=O)c2cc(Cl)cc(Cl)c2O)cc(C(C)(C)C)c1

IC50 (ATP-citrate synthase): 8100 nM
SMILES: O=S(=O)(Nc1cccc(Oc2ccccc2)c1)c1cc(Cl)cc(Cl)c1O

IC50 (ATP-citrate synthase): 7600 nM
SMILES: O=S(=O)(Nc1cc(F)cc(F)c1)c1cc(Cl)cc(Cl)c1O

IC50 (ATP-citrate synthase): 10900 nM
SMILES: CC(=O)N(C)c1ccc(NS(=O)(=O)c2cc(Cl)cc(Cl)c2O)cc1

IC50 (ATP-citrate synthase): 6900 nM
SMILES: CCCCCCc1ccc(NS(=O)(=O)c2cc(Cl)cc(Cl)c2O)cc1
